ChEMBL document CHEMBL1641513, “Synthesis of sugars embodying conjugated carbonyl systems and related triazole derivatives from carboxymethyl glycoside lactones. Evaluation of their antimicrobial activity and toxicity” (Bioorg Med Chem, 2011)
In brackets after ≈: the same amount, converted by molar mass. Several values for one entry are separate records, joined by “and”; a condition that tells them apart may be missing. Equal entries are not always repeated.

Experiments:
[1] = Cytotoxicity against […] HII4E cells after 48 hrs by MTT assay; assay type: cell-based
How it was run: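 Adherent […] hepatoma cells attached 24 h in 96-well plates, then exposed to compound 24 h. H2O2 positive control, DMSO negative control. At 48 h of culture, MTT added (0.5 mg/mL final) for 3 h. Cells washed, formazan dissolved in DMSO with 20 min shaking at room temperature. Absorbance read at 550 nm, 620 nm reference.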

[2] = Antifungal activity against Penicillium aurantiogriseum ATCC 16025 after 24 to 48 hrs by paper disk diffusion assay; assay type: functional
How it was run: (§1)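 Fungal disk diffusion per CLSI. Overnight cultures spread on potato dextrose agar. 6.4 mm paper disks each loaded with 300 μg substance in 15 μL DMSO. Actidione and amphotericin B positive controls, DMSO negative control. Incubated 25 °C for 24–48 h. Inhibition-zone diameter averaged over two replicates, scored by diameter ranges.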

[3] = test system: Salmonella enteritidis; experiment: Antibacterial activity against Salmonella enteritidis ATCC 13076 after 24 hrs by paper disk diffusion assay; assay type: functional, Salmonella enterica subsp. enterica serovar Enteritidis
How it was run: (§2)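 Disk diffusion per CLSI. Overnight bacterial cultures spread on nutrient agar. 6.4 mm paper disks each loaded with 300 μg substance in 15 μL DMSO. Chloramphenicol positive control, DMSO negative control. Incubated 37 °C, 24 h. Nearest inhibition-zone diameter measured, averaged over two replicates. Scored –(<12 mm) to +++++ (≥26 mm).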

[4] = test system: Enterococcus faecalis; experiment: Antibacterial activity against Enterococcus faecalis ATCC 7080 after 24 hrs by paper disk diffusion assay; assay type: functional; how it was run: as §2
[5] = test system: Listeria monocytogenes; experiment: Antibacterial activity against Listeria monocytogenes ATCC 19115 after 24 hrs by paper disk diffusion assay; assay type: functional
How it was run: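 Disk diffusion per CLSI, overnight culture spread on tryptone soya agar. 6.4 mm paper disks each loaded with 300 μg substance in 15 μL DMSO. Chloramphenicol positive control, DMSO negative control. Incubated 37 °C, 24 h. Inhibition-zone diameter measured, averaged over two replicates, and scored by diameter ranges.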

[6] = test system: Staphylococcus aureus; experiment: Antibacterial activity against Staphylococcus aureus ATCC 6538 after 24 hrs by paper disk diffusion assay; assay type: functional; how it was run: as §2
[7] = test system: Bacillus cereus; experiment: Antibacterial activity against Bacillus cereus ATCC 11778 after 24 hrs by paper disk diffusion assay; assay type: functional; how it was run: as §2
[8] = test system: Bacillus subtilis; experiment: Antibacterial activity against Bacillus subtilis ATCC 6633 after 24 hrs by paper disk diffusion assay; assay type: functional; how it was run: as §2
[9] = test system: Aspergillus niger; experiment: Antifungal activity against Aspergillus niger ATCC 16404 after 24 to 48 hrs by paper disk diffusion assay; assay type: functional; how it was run: as §1

With `C=CCCCCn1cc(CN(CC=C)C(=O)CO[C@H]2O[C@H](COCC=C)[C@H](OCC=C)[C@H](O)[C@H]2OCC=C)nn1` as the molecule, how does the IC50 [1] read?
The IC50 was 1190 µg/mL (≈ 2120 µM).

Which results are given for `CCCCCCCCCCCCNC(=O)CO[C@H]1O[C@H](COC(C)=O)C=C(OC(C)=O)C1=O`?
inhibition zone (IZ) [2]: > 26 mm and 30 mm; IC50 [1]: 136 µg/mL (≈ 290 µM); diameter of the inhibition zone (DIZ) [3]: <12 mm; diameter of the inhibition zone (DIZ) [4]: 24 mm; inhibition zone (IZ) [4]: 24 mm; diameter of the inhibition zone (DIZ) [5]: 17 mm; inhibition zone (IZ) [5]: 17 mm; diameter of the inhibition zone (DIZ) [6]: 17 mm; inhibition zone (IZ) [6]: 17 mm; diameter of the inhibition zone (DIZ) [7]: 39 mm; inhibition zone (IZ) [7]: >=26 mm; diameter of the inhibition zone (DIZ) [8]: 40 mm; inhibition zone (IZ) [8]: >=26 mm; diameter of the inhibition zone (DIZ) [9]: 12 mm; inhibition zone (IZ) [9]: 12 mm

With `CC(=O)OC[C@@H]1C=C(OC(C)=O)C(=O)[C@@H](OCC(=O)NCc2cn(Cc3ccccc3)nn2)O1` as the molecule, how does the IC50 [1] read?
Its IC50 is 10300 µg/mL (≈ 21800 µM).

For `C=CCNC(=O)CO[C@H]1O[C@H](COC(C)=O)C=C(OC(C)=O)/C1=C\C(=O)OCC`, which IC50 [1] is on record?
The IC50 was 352 µg/mL (≈ 856 µM).

Which IC50 [1] does the source give for `O=C(CO[C@H]1O[C@H](CO)[C@@H](O)[C@H](O)[C@H]1O)NCc1cn(Cc2ccccc2)nn1` here?
Its IC50 is 193 µg/mL (≈ 473 µM).

For `C#CCNC(=O)CO[C@H]1O[C@H](COC(C)=O)C=C(OC(C)=O)/C1=C\C(=O)OCC`, which inhibition zone (IZ) [2] is on record?
The inhibition zone (IZ) was less than 12 mm.

What about the IC50 [1] of the same molecule?
The IC50 was 257 µg/mL (≈ 628 µM).

What about the “diameter of the inhibition zone (DIZ)” value [3] of the same molecule?
Its value is less than 12 mm.

What about the “diameter of the inhibition zone (DIZ)” value [4] of the same molecule?
The value was 24 mm.

And the inhibition zone (IZ) [4]?
The inhibition zone (IZ) was 24 mm.

What about the “diameter of the inhibition zone (DIZ)” value [5] of the same molecule?
Its value is less than 12 mm.

What about the “diameter of the inhibition zone (DIZ)” value [6] of the same molecule?
Its value is less than 12 mm.

And the “diameter of the inhibition zone (DIZ)” value [7]?
Its value is less than 12 mm.

And the “diameter of the inhibition zone (DIZ)” value [8]?
Its value is less than 12 mm.

And the “diameter of the inhibition zone (DIZ)” value [9]?
Its value is less than 12 mm.

For `O=C(CO[C@@H]1O[C@H](CO)[C@@H](O)[C@H](O)[C@H]1O)NCc1cn(Cc2ccccc2)nn1`, which IC50 [1] is on record?
The IC50 was 426 µg/mL (≈ 1040 µM).

With `C[S+](C)[O-]` [DIMETHYL SULFOXIDE] as the molecule, how does the IC50 [1] read?
The IC50 was 199 µg/mL (≈ 2550 µM).

With `C#CCNC(=O)CO[C@H]1O[C@H](COC(C)=O)C=C(OC(C)=O)C1=O` as the molecule, how does the IC50 [1] read?
Its IC50 is 282 µg/mL (≈ 831 µM).

With `CCOC(=O)/C=C1\C(OC(C)=O)=C[C@@H](COC(C)=O)O[C@@H]1OCC(=O)NCc1cn(Cc2ccccc2)nn1` as the molecule, how does the IC50 [1] read?
Its IC50 is 12000 µg/mL (≈ 22100 µM).

With `CC(=O)OC[C@H]1O[C@H](OCC(=O)NCc2cn(Cc3ccccc3)nn2)[C@H](O)[C@@H](OC(C)=O)[C@@H]1OC(C)=O` as the molecule, how does the IC50 [1] read?
The IC50 was 69 µg/mL (≈ 129 µM).

Which results are given for `CCCCCCCCCCCCNC(=O)CO[C@H]1O[C@H](COC(C)=O)C=C(OC(C)=O)/C1=C\C(=O)OCC`?
inhibition zone (IZ) [2]: 12 mm; IC50 [1]: 76 µg/mL (≈ 141 µM); diameter of the inhibition zone (DIZ) [3]: <12 mm; diameter of the inhibition zone (DIZ) [4]: 22 mm; inhibition zone (IZ) [4]: 22 mm; diameter of the inhibition zone (DIZ) [5]: <12 mm; diameter of the inhibition zone (DIZ) [6]: 20 mm; inhibition zone (IZ) [6]: 20 mm; diameter of the inhibition zone (DIZ) [7]: <12 mm; diameter of the inhibition zone (DIZ) [8]: 12 mm; inhibition zone (IZ) [8]: 12 mm; diameter of the inhibition zone (DIZ) [9]: <12 mm

With `C[C@@H]1C[C@@H]([C@H](O)CC2CC(=O)NC(=O)C2)C(=O)[C@@H](C)C1` [CYCLOHEXIMIDE] as the molecule, how does the inhibition zone (IZ) [2] read?
Its inhibition zone (IZ) is > 26 mm and 26 mm.

What about the “diameter of the inhibition zone (DIZ)” value [9] of the same molecule?
The value was 43 mm.

And the “inhibition zone (IZ)” value [9]?
The value was “>=26 mm”.

With `O=C(CO[C@H]1O[C@H](CO)[C@H](O)[C@H](O)[C@H]1O)NCc1cn(Cc2ccccc2)nn1` as the molecule, how does the IC50 [1] read?
The IC50 was 617 µg/mL (≈ 1510 µM).

Which IC50 [1] does the source give for `OO` [HYDROGEN PEROXIDE] here?
The IC50 was 2 µg/mL (≈ 58.8 µM).

For `CC(=O)OC[C@@H]1C=C(OC(C)=O)C(=O)[C@@H](OCC(=O)NCc2ccccc2)O1`, which IC50 [1] is on record?
Its IC50 is 163 µg/mL (≈ 416 µM).

Which “diameter of the inhibition zone (DIZ)” value [3] does the source give for `O=C(N[C@H](CO)[C@H](O)c1ccc([N+](=O)[O-])cc1)C(Cl)Cl` [CHLORAMPHENICOL] here?
Its value is 41 mm.

And the “inhibition zone (IZ)” value [3]?
Its value is “>=26 mm”.

And the “diameter of the inhibition zone (DIZ)” value [4]?
Its value is 37 mm.

What about the “inhibition zone (IZ)” value [4] of the same molecule?
The value was “>=26 mm”.

And the “diameter of the inhibition zone (DIZ)” value [5]?
The value was 33 mm.

What about the “inhibition zone (IZ)” value [5] of the same molecule?
The value was “>=26 mm”.

And the “diameter of the inhibition zone (DIZ)” value [6]?
The value was 36 mm.

What about the “inhibition zone (IZ)” value [6] of the same molecule?
The value was “>=26 mm”.

And the “diameter of the inhibition zone (DIZ)” value [7]?
Its value is 31 mm.

What about the “inhibition zone (IZ)” value [7] of the same molecule?
The value was “>=26 mm”.

And the “diameter of the inhibition zone (DIZ)” value [8]?
Its value is 40 mm.

And the “inhibition zone (IZ)” value [8]?
The value was “>=26 mm”.

What does the source list for `CCOC(=O)/C=C1\C(OC(C)=O)=C[C@@H](COC(C)=O)O[C@@H]1OCC(=O)NCc1ccccc1`?
inhibition zone (IZ) [2]: 12 mm; IC50 [1]: 128 µg/mL (≈ 277 µM); diameter of the inhibition zone (DIZ) [3]: <12 mm; diameter of the inhibition zone (DIZ) [4]: 24 mm; inhibition zone (IZ) [4]: 24 mm; diameter of the inhibition zone (DIZ) [5]: <12 mm; diameter of the inhibition zone (DIZ) [6]: <12 mm; diameter of the inhibition zone (DIZ) [7]: <12 mm; diameter of the inhibition zone (DIZ) [8]: <12 mm; diameter of the inhibition zone (DIZ) [9]: <12 mm

For `C=CCCCCn1cc(CNC(=O)CO[C@H]2O[C@H](CO)[C@H](O)[C@H](O)[C@H]2O)nn1`, which IC50 [1] is on record?
Its IC50 is 394 µg/mL (≈ 984 µM).

Which IC50 [1] does the source give for `C=CCCCCn1cc(CNC(=O)CO[C@H]2O[C@H](COC(C)=O)[C@H](OC(C)=O)[C@H](OC(C)=O)[C@H]2O)nn1` here?
Its IC50 is 63 µg/mL (≈ 120 µM).

With `C[C@@H]1[C@H](O)[C@@H](C)/C=C/C=C/C=C/C=C/C=C/C=C/C=C/[C@H](O[C@@H]2O[C@H](C)[C@@H](O)[C@H](N)[C@@H]2O)C[C@@H]2O[C@](O)(C[C@@H](O)C[C@@H](O)[C@H](O)CC[C@@H](O)C[C@@H](O)CC(=O)O[C@H]1C)C[C@H](O)[C@H]2C(=O)O` [AMPHOTERICIN B] as the molecule, how does the inhibition zone (IZ) [2] read?
Its inhibition zone (IZ) is > 26 mm and 26 mm.

And the “diameter of the inhibition zone (DIZ)” value [9]?
The value was 22 mm.

And the “inhibition zone (IZ)” value [9]?
Its value is 22 mm.

For `CC(=O)OC[C@H]1O[C@@H](OCC(=O)NCc2cn(Cc3ccccc3)nn2)[C@H](O)[C@@H](OC(C)=O)[C@@H]1OC(C)=O`, which IC50 [1] is on record?
The IC50 was 505 µg/mL (≈ 945 µM).

For `CCCCCCCCCCCCNC(=O)CO[C@@H]1O[C@H](COC(C)=O)C=C(OC(C)=O)C1=O`, which inhibition zone (IZ) [2] is on record?
Its inhibition zone (IZ) is > 26 mm and 33 mm.

And the IC50 [1]?
The IC50 was 45 µg/mL (≈ 95.8 µM).

What about the “diameter of the inhibition zone (DIZ)” value [3] of the same molecule?
Its value is 14 mm.

What about the “inhibition zone (IZ)” value [3] of the same molecule?
The value was 14 mm.

What about the “diameter of the inhibition zone (DIZ)” value [4] of the same molecule?
The value was less than 12 mm.

And the “diameter of the inhibition zone (DIZ)” value [5]?
The value was 14 mm.

What about the “inhibition zone (IZ)” value [5] of the same molecule?
The value was 14 mm.

And the “diameter of the inhibition zone (DIZ)” value [6]?
Its value is 13 mm.

What about the inhibition zone (IZ) [6] of the same molecule?
Its inhibition zone (IZ) is 13 mm.

What about the “diameter of the inhibition zone (DIZ)” value [7] of the same molecule?
The value was 16 mm.

And the “inhibition zone (IZ)” value [7]?
The value was 14 mm.

What about the “diameter of the inhibition zone (DIZ)” value [8] of the same molecule?
The value was 21 mm.

What about the “inhibition zone (IZ)” value [8] of the same molecule?
Its value is 18 mm.

And the “diameter of the inhibition zone (DIZ)” value [9]?
Its value is 40 mm.

What about the “inhibition zone (IZ)” value [9] of the same molecule?
The value was “>=26 mm”.

Which IC50 [1] does the source give for `CC(=O)OC[C@H]1O[C@H](OCC(=O)NCc2cn(Cc3ccccc3)nn2)[C@H](O)[C@@H](OC(C)=O)[C@H]1OC(C)=O` here?
Its IC50 is 879 µg/mL (≈ 1640 µM).
